Where “and” joins values, the source holds several entries; their conditions need not be identical. Equal values may be shown once.
System: HEK-293T
Assay: Multiplex assay against HEK293T
Assay type: toxicity, cell-based
Details: human
Procedure, shortened: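 Tubulin, mitochondrial-mass and membrane-permeability phenotypes are per cents of healthy-nucleus cells. Cells were gated by CellPathfinder machine learning into Hoechst high-intensity objects or normal cells, normal cells into healthy, pyknosed or fragmented nuclei, and pyknosed cells into mitotic or apoptotic. Before that, live cells stained at seeding with Hoechst33342, BioTracker Green Microtubule Cytoskeleton Dye, MitoTracker Red and Annexin V Alexa Fluor 680 were imaged on a CQ1 microscope at 37°C and 5% CO2 after compound addition.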

[1] = 12 h, 1 µM, compound concentration 1 uM
[2] = 12 h, 10 µM, compound concentration 10 uM
[3] = 24 h, 1 µM, compound concentration 1 uM
[4] = 24 h, 10 µM, compound concentration 10 uM
[5] = 48 h, 1 µM, compound concentration 1 uM
[6] = 48 h, 10 µM, compound concentration 10 uM

CC(C)(O)C(=O)N1CCN(c2ccc(C(F)(F)F)c(C3=C(c4c[nH]c5ccccc45)C(=O)NC3=O)c2)CC1
Population Apoptotic (%) [1]: 33% and 46%
Population Fragmented Nuclei (%) [1]: 4% and 5%
Population Healthy Nuclei (%) [1]: 78% and 76%
Population Hoechst High Intensity Objects (%) [1]: 8% and 7%
Population Membrane Permeable-Phenotype (%) [1]: 0%
Population Mitochondria Different-Phenotype (%) [1]: 43% and 58%
Population Mitotic Cells (%) [1]: 66% and 53%
Population Normal (%) [1]: 91% and 92%
Population Pyknosed Nuclei (%) [1]: 16% and 17%
Population Tubulin-Different-Phenotype (%) [1]: 28% and 30%
Total Cell Count [1]: 381 and 293
Population Apoptotic (%) [2]: 51% and 72%
Population Fragmented Nuclei (%) [2]: 4% and 3%
Population Healthy Nuclei (%) [2]: 74% and 75%
Population Hoechst High Intensity Objects (%) [2]: 10% and 7%
Population Membrane Permeable-Phenotype (%) [2]: 0%
Population Mitochondria Different-Phenotype (%) [2]: 61% and 90%
Population Mitotic Cells (%) [2]: 48% and 27%
Population Normal (%) [2]: 89% and 92%
Population Pyknosed Nuclei (%) [2]: 20% and 21%
Population Tubulin-Different-Phenotype (%) [2]: 62% and 63%
Total Cell Count [2]: 338 and 203
Population Apoptotic (%) [3]: 33% and 29%
Population Fragmented Nuclei (%) [3]: 8% and 5%
Population Healthy Nuclei (%) [3]: 74% and 79%
Population Hoechst High Intensity Objects (%) [3]: 5%
Population Membrane Permeable-Phenotype (%) [3]: 0%
Population Mitochondria Different-Phenotype (%) [3]: 32% and 48%
Population Mitotic Cells (%) [3]: 66% and 70%
Population Normal (%) [3]: 94%
Population Pyknosed Nuclei (%) [3]: 17% and 14%
Population Tubulin-Different-Phenotype (%) [3]: 19%
Total Cell Count [3]: 469 and 335
Population Apoptotic (%) [4]: 45% and 66%
Population Fragmented Nuclei (%) [4]: 6% and 2%
Population Healthy Nuclei (%) [4]: 71%
Population Hoechst High Intensity Objects (%) [4]: 4% and 7%
Population Membrane Permeable-Phenotype (%) [4]: 1% and 0%
Population Mitochondria Different-Phenotype (%) [4]: 48% and 84%
Population Mitotic Cells (%) [4]: 54% and 34%
Population Normal (%) [4]: 95% and 92%
Population Pyknosed Nuclei (%) [4]: 22% and 25%
Population Tubulin-Different-Phenotype (%) [4]: 43% and 60%
Total Cell Count [4]: 387 and 212
Population Apoptotic (%) [5]: 25% and 27%
Population Fragmented Nuclei (%) [5]: 9% and 10%
Population Healthy Nuclei (%) [5]: 79%
Population Hoechst High Intensity Objects (%) [5]: 2% and 5%
Population Membrane Permeable-Phenotype (%) [5]: 0%
Population Mitochondria Different-Phenotype (%) [5]: 21% and 29%
Population Mitotic Cells (%) [5]: 74% and 72%
Population Normal (%) [5]: 97% and 94%
Population Pyknosed Nuclei (%) [5]: 10%
Population Tubulin-Different-Phenotype (%) [5]: 14% and 15%
Total Cell Count [5]: 780 and 571
Population Apoptotic (%) [6]: 54% and 78%
Population Fragmented Nuclei (%) [6]: 8% and 9%
Population Healthy Nuclei (%) [6]: 71%
Population Hoechst High Intensity Objects (%) [6]: 8%
Population Membrane Permeable-Phenotype (%) [6]: 0%
Population Mitochondria Different-Phenotype (%) [6]: 53% and 71%
Population Mitotic Cells (%) [6]: 45% and 21%
Population Normal (%) [6]: 91%
Population Pyknosed Nuclei (%) [6]: 19%
Population Tubulin-Different-Phenotype (%) [6]: 25% and 40%
Total Cell Count [6]: 467 and 227

O=C1COc2nccc(-c3ccccc3F)c2CN1Cc1cc(C(F)(F)F)cc(C(F)(F)F)c1
Population Apoptotic (%) [1]: 31% and 51%
Population Fragmented Nuclei (%) [1]: 8% and 4%
Population Healthy Nuclei (%) [1]: 80% and 83%
Population Hoechst High Intensity Objects (%) [1]: 5% and 10%
Population Membrane Permeable-Phenotype (%) [1]: 0%
Population Mitochondria Different-Phenotype (%) [1]: 41% and 67%
Population Mitotic Cells (%) [1]: 68% and 48%
Population Normal (%) [1]: 94% and 89%
Population Pyknosed Nuclei (%) [1]: 10% and 11%
Population Tubulin-Different-Phenotype (%) [1]: 27% and 20%
Total Cell Count [1]: 397 and 333
Population Apoptotic (%) [2]: 38% and 57%
Population Fragmented Nuclei (%) [2]: 10% and 8%
Population Healthy Nuclei (%) [2]: 76% and 79%
Population Hoechst High Intensity Objects (%) [2]: 9% and 5%
Population Membrane Permeable-Phenotype (%) [2]: 0%
Population Mitochondria Different-Phenotype (%) [2]: 67% and 76%
Population Mitotic Cells (%) [2]: 61% and 42%
Population Normal (%) [2]: 90% and 94%
Population Pyknosed Nuclei (%) [2]: 13% and 12%
Population Tubulin-Different-Phenotype (%) [2]: 68% and 39%
Total Cell Count [2]: 475 and 382
Population Apoptotic (%) [3]: 21% and 59%
Population Fragmented Nuclei (%) [3]: 8% and 5%
Population Healthy Nuclei (%) [3]: 84% and 87%
Population Hoechst High Intensity Objects (%) [3]: 3% and 8%
Population Membrane Permeable-Phenotype (%) [3]: 0%
Population Mitochondria Different-Phenotype (%) [3]: 32% and 39%
Population Mitotic Cells (%) [3]: 78% and 40%
Population Normal (%) [3]: 96% and 91%
Population Pyknosed Nuclei (%) [3]: 7% and 6%
Population Tubulin-Different-Phenotype (%) [3]: 23% and 12%
Total Cell Count [3]: 517 and 428
Population Apoptotic (%) [4]: 52% and 36%
Population Fragmented Nuclei (%) [4]: 10% and 7%
Population Healthy Nuclei (%) [4]: 76% and 79%
Population Hoechst High Intensity Objects (%) [4]: 5%
Population Membrane Permeable-Phenotype (%) [4]: 0%
Population Mitochondria Different-Phenotype (%) [4]: 71% and 72%
Population Mitotic Cells (%) [4]: 47% and 63%
Population Normal (%) [4]: 94%
Population Pyknosed Nuclei (%) [4]: 13% and 12%
Population Tubulin-Different-Phenotype (%) [4]: 68% and 44%
Total Cell Count [4]: 520 and 492
Population Apoptotic (%) [5]: 27% and 38%
Population Fragmented Nuclei (%) [5]: 13% and 9%
Population Healthy Nuclei (%) [5]: 80% and 81%
Population Hoechst High Intensity Objects (%) [5]: 2% and 4%
Population Membrane Permeable-Phenotype (%) [5]: 0%
Population Mitochondria Different-Phenotype (%) [5]: 29% and 23%
Population Mitotic Cells (%) [5]: 72% and 61%
Population Normal (%) [5]: 97% and 95%
Population Pyknosed Nuclei (%) [5]: 6% and 8%
Population Tubulin-Different-Phenotype (%) [5]: 14% and 12%
Total Cell Count [5]: 743 and 574
Population Apoptotic (%) [6]: 44% and 56%
Population Fragmented Nuclei (%) [6]: 13% and 11%
Population Healthy Nuclei (%) [6]: 75% and 80%
Population Hoechst High Intensity Objects (%) [6]: 3% and 2%
Population Membrane Permeable-Phenotype (%) [6]: 0%
Population Mitochondria Different-Phenotype (%) [6]: 63% and 51%
Population Mitotic Cells (%) [6]: 55% and 43%
Population Normal (%) [6]: 96% and 97%
Population Pyknosed Nuclei (%) [6]: 11% and 7%
Population Tubulin-Different-Phenotype (%) [6]: 46% and 25%
Total Cell Count [6]: 713 and 669

C[C@H](N)COC(=O)[C@@H](CCCCN)NC(=O)Cc1c(-c2ccc3ccccc3c2)[nH]c2c1ccc1ccccc12
Population Apoptotic (%) [1]: 22% and 51%
Population Fragmented Nuclei (%) [1]: 6% and 8%
Population Healthy Nuclei (%) [1]: 82% and 74%
Population Hoechst High Intensity Objects (%) [1]: 8%
Population Membrane Permeable-Phenotype (%) [1]: 0%
Population Mitochondria Different-Phenotype (%) [1]: 37% and 65%
Population Mitotic Cells (%) [1]: 77% and 48%
Population Normal (%) [1]: 91%
Population Pyknosed Nuclei (%) [1]: 10% and 16%
Population Tubulin-Different-Phenotype (%) [1]: 27% and 30%
Total Cell Count [1]: 458 and 291
Population Apoptotic (%) [2]: 41% and 61%
Population Fragmented Nuclei (%) [2]: 7% and 5%
Population Healthy Nuclei (%) [2]: 78%
Population Hoechst High Intensity Objects (%) [2]: 11% and 7%
Population Membrane Permeable-Phenotype (%) [2]: 0%
Population Mitochondria Different-Phenotype (%) [2]: 60% and 72%
Population Mitotic Cells (%) [2]: 58% and 38%
Population Normal (%) [2]: 88% and 93%
Population Pyknosed Nuclei (%) [2]: 14% and 16%
Population Tubulin-Different-Phenotype (%) [2]: 54% and 50%
Total Cell Count [2]: 435 and 343
Population Apoptotic (%) [3]: 25% and 54%
Population Fragmented Nuclei (%) [3]: 9% and 7%
Population Healthy Nuclei (%) [3]: 77% and 80%
Population Hoechst High Intensity Objects (%) [3]: 4% and 7%
Population Membrane Permeable-Phenotype (%) [3]: 0% and 1%
Population Mitochondria Different-Phenotype (%) [3]: 24% and 47%
Population Mitotic Cells (%) [3]: 75% and 45%
Population Normal (%) [3]: 95% and 92%
Population Pyknosed Nuclei (%) [3]: 12%
Population Tubulin-Different-Phenotype (%) [3]: 19% and 25%
Total Cell Count [3]: 638 and 352
Population Apoptotic (%) [4]: 41% and 48%
Population Fragmented Nuclei (%) [4]: 6% and 9%
Population Healthy Nuclei (%) [4]: 78% and 80%
Population Hoechst High Intensity Objects (%) [4]: 6% and 7%
Population Membrane Permeable-Phenotype (%) [4]: 0%
Population Mitochondria Different-Phenotype (%) [4]: 57% and 54%
Population Mitotic Cells (%) [4]: 58% and 51%
Population Normal (%) [4]: 93% and 92%
Population Pyknosed Nuclei (%) [4]: 14% and 10%
Population Tubulin-Different-Phenotype (%) [4]: 45% and 42%
Total Cell Count [4]: 539 and 439
Population Apoptotic (%) [5]: 15% and 37%
Population Fragmented Nuclei (%) [5]: 13% and 11%
Population Healthy Nuclei (%) [5]: 78% and 79%
Population Hoechst High Intensity Objects (%) [5]: 4%
Population Membrane Permeable-Phenotype (%) [5]: 2% and 0%
Population Mitochondria Different-Phenotype (%) [5]: 16% and 29%
Population Mitotic Cells (%) [5]: 84% and 62%
Population Normal (%) [5]: 95%
Population Pyknosed Nuclei (%) [5]: 7% and 9%
Population Tubulin-Different-Phenotype (%) [5]: 13% and 17%
Total Cell Count [5]: 963 and 540
Population Apoptotic (%) [6]: 27% and 32%
Population Fragmented Nuclei (%) [6]: 13% and 14%
Population Healthy Nuclei (%) [6]: 78% and 79%
Population Hoechst High Intensity Objects (%) [6]: 6% and 4%
Population Membrane Permeable-Phenotype (%) [6]: 0%
Population Mitochondria Different-Phenotype (%) [6]: 44% and 43%
Population Mitotic Cells (%) [6]: 72% and 67%
Population Normal (%) [6]: 93% and 95%
Population Pyknosed Nuclei (%) [6]: 7% and 6%
Population Tubulin-Different-Phenotype (%) [6]: 33% and 35%
Total Cell Count [6]: 781 and 681
